ChEMBL document CHEMBL5365494, “Bis-6-amidino-benzothiazole Derivative that Cures Experimental Stage 1 African Trypanosomiasis with a Single Dose” (J Med Chem, 2023)
pEC50: −log10 of the molar value.

Experiments:
[1] = Metabolic stability in mouse liver microsomes assessed as half life at 1 uM measured upto 60 mins in presence of NADPH by LC-MS/MS analysis; format: ADME, Microsome; details: 1 h
Trypanosoma brucei = assay: Antitrypanosomal activity against blood stream form of Trypanosoma brucei 221a variant assessed as parasite growth inhibition measured after 48 hrs by resazurin dye based fluorescence analysis; format: functional, organism-based; details: for pEC50: 48 h; for EC90: time 48 hrs
Method in brief: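 Bloodstream-form T. b. brucei 221a (MiTat1.2a) in modified Iscove's medium at 37 °C, started at 2.5×10^4 mL^-1 with a concentration range. After 48 h, resazurin was added for a further 16 h. Fluorescence read at ex 545/em 590 nm. EC50 and EC90 taken from three independent replicates.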

[2] = Selectivity index, ratio of EC50 for cytotoxicity against rat L6 cells to EC50 for antitrypanosomal activity against bloodstream form of Trypanosoma brucei brucei 221a variant; format: toxicity, cell-based; details: read-out: Ratio EC50
Method in brief: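 L6 rat myoblasts seeded at 1×10^4 mL^-1 in RPMI-1640 with a compound concentration range for 6 days at 37 °C. Resazurin added for 6 h, then fluorescence read.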

[3] = Cytotoxicity against rat L6 cells assessed as cell growth inhibition incubated for 6 days by resazurin dye based assay; format: toxicity
Method in brief: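 Rat L6 myoblasts seeded at 1×10⁴ mL⁻¹ in RPMI-1640 with a range of compound concentrations, 6 days at 37 °C; resazurin added, 6 h further, fluorescence ex 545/em 590 nm.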

[4] = Apparent permeability across apical to basolateral side in MDCK-MDR1 cells at 10 uM measured for 60 mins by LC-MS/MS analysis; format: ADME, cell-based, Canis lupus familiaris; details: dog
Method in brief: (§1)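 MDCKII-hMDR1 monolayers on inserts, compound 10 μM (1% DMSO) in duplicate, 60 min at 37 °C, bidirectional, with and without elacridar 2 μM. Amprenavir as P-gp control, Lucifer yellow for monolayer integrity; compound quantified by LC–MS/MS.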

[5] = Efflux ratio of apparent permeability across basolateral to apical side over apical to basolateral side in MDCK-MDR1 cells at 10 uM measured for 60 mins by LC-MS/MS analysis; format: ADME, cell-based, Canis lupus familiaris; details: dog, mdck-mdr1, 1 h
Method in brief: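 MDCKII cells overexpressing human MDR1 (P-glycoprotein) grown as monolayers on inserts; bidirectional transport (apical-to-basolateral and basolateral-to-apical) of 10 μM compound (1% DMSO) at 37 °C for 60 min, in duplicate, with and without P-gp inhibitor elacridar (2 μM). Monolayer integrity checked with Lucifer yellow; amprenavir as P-gp control. Compound quantified by LC–MS/MS; efflux ratio = BA Papp/AB Papp.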

[6] = Apparent permeability across basolateral to apical side in MDCK-MDR1 cells at 10 uM measured for 60 mins by LC-MS/MS analysis; format: ADME, cell-based, Canis lupus familiaris; details: dog, MDCK-MDR1; method in brief: as §1

Row | Structure (SMILES) | t1/2 [1] [min] | pEC50 (Trypanosoma brucei) | EC90 (Trypanosoma brucei) [µM] | selectivity ratio [2] | EC50 at 6 days [3] [µM] | Papp A→B at 1 h, 10 µM [4] [×10⁻⁶ cm/s] | Ratio [5] | Papp B→A at 1 h, 10 µM [6] [×10⁻⁶ cm/s]
1 | Cn1c(=O)c2c(ncn2C)n(C)c1=O [CAFFEINE] | > 60 | – | – | – | – | – | – | –
2 | CSc1ccc(OCc2ncc([N+](=O)[O-])n2C)cc1 [FEXINIDAZOLE] | – | 5.62 | 4.51 | – | – | – | – | –
3 | N=C(N)c1ccc2nc(CCc3nc4ccc(C(=N)N)cc4s3)sc2c1 | – | 6.60 | 0.4 | > 680 | > 170 | – | – | –
4 | N=C(N)c1ccc2nc(CCCCCCCc3nc4ccc(C(=N)N)cc4s3)sc2c1 | – | 6.13 | 1.39 | 18 | 13.9 | – | – | –
5 | c1cc2nc(CCCCCc3nc4ccc(C5=NCCN5)cc4s3)sc2cc1C1=NCCN1 | – | 5.81 | 2.11 | 60 | 93.5 | – | – | –
6 | CC(C)CN(C[C@@H](O)[C@H](Cc1ccccc1)NC(=O)O[C@H]1CCOC1)S(=O)(=O)c1ccc(N)cc1 [AMPRENAVIR] | – | – | – | – | – | 0.5 | – | –
7 | c1cc2nc(CCc3nc4ccc(C5=NCCN5)cc4s3)sc2cc1C1=NCCN1 | – | 5.44 | 7.82 | 22 | 80.6 | – | – | –
8 | N=C(N)c1ccc2nc(CCCCc3nc4ccc(C(=N)N)cc4s3)sc2c1 | – | 7.20 | 0.131 | 2100 | 134 | – | – | –
9 | c1cc2nc(CCCCCCc3nc4ccc(C5=NCCN5)cc4s3)sc2cc1C1=NCCN1 | – | 6.09 | 1.88 | 13 | 10.9 | – | – | –
10 | N=C(N)c1ccc2nc(CCCc3nc4ccc(C(=N)N)cc4s3)sc2c1 | – | 6.47 | 0.75 | > 470 | > 160 | – | – | –
11 | c1cc2nc(CCCCc3nc4ccc(C5=NCCCN5)cc4s3)sc2cc1C1=NCCCN1 | – | 6.72 | 0.31 | > 680 | > 130 | – | – | –
12 | C(=C\c1nc2ccc(C3=NCCN3)cc2s1)/c1nc2ccc(C3=NCCN3)cc2s1 | – | 6.72 | 0.68 | 22 | 4.1 | – | – | –
13 | N=C(N)c1ccc2nc(CCCCCCc3nc4ccc(C(=N)N)cc4s3)sc2c1 | – | 6.05 | 1.52 | 48 | 42.5 | – | – | –
14 | O=C(O)Cc1ccccc1Nc1c(Cl)cccc1Cl [DICLOFENAC] | – | – | – | – | – | 47.3 | 0.7 | 31.2
15 | C[C@]12CC[C@H]3[C@@H](CCC4=CC(=O)CC[C@@]43C)[C@@H]1CC[C@@H]2O [TESTOSTERONE] | 6.7 | – | – | – | – | – | – | –
16 | N=C(N)c1ccc2nc(CCCCCc3nc4ccc(C(=N)N)cc4s3)sc2c1 | – | 7.01 | 0.145 | 1200 | 114 | – | – | –
17 | c1cc2nc(CCCCCCCc3nc4ccc(C5=NCCN5)cc4s3)sc2cc1C1=NCCN1 | – | 5.83 | 2.52 | 4.6 | 6.85 | – | – | –
18 | N=C(N)c1ccc2nc(/C=C/c3nc4ccc(C(=N)N)cc4s3)sc2c1 | – | 7.92 | 0.022 | 210 | 2.48 | – | – | –
19 | c1cc2nc(C3CCC(c4nc5ccc(C6=NCCCN6)cc5s4)CC3)sc2cc1C1=NCCCN1 (stereo not drawn) | – | 7.68 | 0.031 | > 6200 | > 130 | – | – | –
20 | c1cc2nc(CCCCCCc3nc4ccc(C5=NCCCN5)cc4s3)sc2cc1C1=NCCCN1 | – | 7.55 | 0.056 | > 4600 | > 130 | – | – | –
21 | c1cc2nc(CCCCc3nc4ccc(C5=NCCN5)cc4s3)sc2cc1C1=NCCN1 | – | 5.94 | 1.87 | 82 | 93 | – | – | –
22 | c1cc2nc(C3CCC(c4nc5ccc(C6=NCCN6)cc5s4)CC3)sc2cc1C1=NCCN1 (stereo not drawn) | – | 6.62 | 0.49 | 17 | 4.15 | – | – | –
23 | c1cc2nc(CCCc3nc4ccc(C5=NCCN5)cc4s3)sc2cc1C1=NCCN1 | – | 5.27 | 9.01 | > 28 | > 150 | – | – | –
24 | c1cc2nc(CCc3nc4ccc(C5=NCCCN5)cc4s3)sc2cc1C1=NCCCN1 | – | 5.62 | 3.48 | > 59 | > 140 | – | – | –
25 | C(=C\c1nc2ccc(C3=NCCCN3)cc2s1)/c1nc2ccc(C3=NCCCN3)cc2s1 | – | 7.00 | 0.16 | 520 | 51.8 | – | – | –
